Results published in PMC6858491 (ACS chemical biology, 2019).

Test system: Jurkat cells
Test: Apoptotic protection assay
Type: cell-based
Details: 20 µM inhibitor for 3 h before 10 ng/mL MegaFasL, CellTiter-Glo
Outline: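 Jurkat A3 cells were grown near confluence (10% FBS, pen/strep/glutamine, 37 °C, 5% CO2), resuspended in fresh medium, and plated at 10,000 cells/well. They were then given test compound (20 µM, or a concentration series with 30 min pretreatment) or DMSO vehicle, for set times before or after 10 ng/mL MegaFasL. Viability was read by CellTiter-Glo 3 h after induction.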

Substance: Z-D^ME^MVD^M-FMK [0^M]
- protection from extrinsic apoptosis (cellular viability): able to preserve cellular viability
